Measured values from publication PMC8965017 (International Journal of Nanomedicine, 2022).

Tests used:
[1] = test system: MDA-MB-231 tumor-bearing mice; test: In vivo antitumor efficacy; set-up: species or system BALB/c nude mice; conditions: 5 mg/kg once every 3 days, 6 times, day 18
Summary of the method: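 Female BALB/c nude mice aged 4–5 weeks carried subcutaneous MDA-MB-231 tumours. At about 100 mm3 they were randomised into 5 groups (n = 6): PBS, single drugs, combination or nanoparticles. From day 0, intravenous doses of 5 mg/kg were given every 3 days, 6 times in total. Tumour length and width were measured by caliper before each dose to calculate volume, and tumours were excised after the last dose.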

[2] = test system: MDA-MB-231 cells; test: In vitro cytotoxicity, MTT assay; type: cell-based, human; conditions: 5-100 μM, 24 and 48 h
Summary of the method: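 MDA-MB-231 cells were seeded at 1×10^4 cells/well for 24 h. Medium was then replaced with single drugs, their combination or the nanoparticle formulation at 5, 10, 20, 50, 75 and 100 μM. After 24 or 48 h, MTT was added for 4 h and absorbance was read at 490 nm. Survival was calculated from blank, treated and control OD; mean ± SD, n = 3.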

[3] = test system: MDA-MB-231 cells; test: Calcein-AM/PI staining; type: cell-based, human; conditions: DAS concentration 10 µM, 24 h
Summary of the method: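 MDA-MB-231 cells (RPMI-1640, 10% FBS, 1% penicillin-streptomycin; 37°C, 5% CO2) were seeded at 1×10^4 cells/well and grown overnight. They were then exposed for 24 h to free drugs, their combination or the nanoparticle formulation at a DAS concentration of 10 µM. Cells were stained with calcein-AM/PI at 37°C for 30 min and imaged by fluorescence microscopy.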

[4] = In vivo safety; set-up: species or system BALB/c nude mice; conditions: after treatment
Summary of the method: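 At the end of treatment, blood from the MDA-MB-231 xenograft-bearing nude mice was assayed for serum AST, ALT, AKP, BUN and creatinine. Major organs (heart, liver, spleen, lung, kidney) were taken for HE staining. Mean ± SD, n = 3.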

[5] = test system: MDA-MB-231 cells; test: Cell uptake of C6-labelled micelles; type: cell-based, human; conditions: MDA-MB-231, 1 h and 4 h
Summary of the method: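 Coumarin 6 was loaded into the polymer micelles by film dispersion. MDA-MB-231 cells were seeded overnight at 1×10^4 cells/well and given free C6 or C6-micelles; one group was pretreated with HA (10 mg/mL) for 0.5 h to block the receptor. After 1 h or 4 h at 37°C, cells were PBS-washed three times, paraformaldehyde-fixed for 10 min, DAPI-stained for 10 min at room temperature and viewed by fluorescence microscopy.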

Compound: Cc1nc(Nc2ncc(C(=O)Nc3c(C)cccc3Cl)s2)cc(N2CCN(CCO)CC2)n1 [DAS, Dasatinib]
- tumor growth inhibition rate (TGI) [1]: 49.83%

Compound: O=C(c1cc(Cc2n[nH]c(=O)c3ccccc23)ccc1F)N1CCN(C(=O)C2CC2)CC1 [OLA, Olaparib]
- toxicity to MDA-MB-231 cells (MTT) [2]: low toxicity
- live/dead fluorescence (green living, red dead) [3]: no obvious red appearance
- serum indicators of liver and renal function (AST, ALT, BUN, CRE) vs normal mice [4]: significantly increased

Compound: CCN(CC)c1ccc2cc(-c3nc4ccccc4s3)c(=O)oc2c1 [C6, coumarin 6]
- cellular uptake (green fluorescence of C6) [5]: weak green fluorescence
